Reference: ChEMBL document CHEMBL1149671, “Enantiopure five-membered cyclicdiamine derivatives as potent and selective inhibitors of factor Xa. Improving in vitro metabolic stability via core modifications” (Bioorg Med Chem Lett, 2007)
Blank lines part the entries; values can stand above or below the compound they belong to.

Experiments:
[1] = target: Coagulation factor X (Homo sapiens, UniProt P00742); assay: Inhibition of human factor 10a
[2] = Cytotoxicity against HEK cells; type: cell-based; details: Homo sapiens, HEK293
[3] = tested on: Liver microsomes; assay: Metabolic stability in human liver microsomes assessed as microsomal intrinsic clearance rate; type: ADME, Microsome
Method in brief: (§1)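 Human liver microsomes, 10-min incubation. Metabolic stability given as % compound remaining. Microsomal intrinsic clearance rate (nmol/min/mg) is based on the % remaining after 10 min.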

[4] = Clearance in dog at 0.5 mg/kg, iv; type: ADME, organism-based, Canis lupus familiaris; set-up: dose 0.5 mg/kg, route intravenous; details: in vivo
Method in brief: (§2)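 Dogs. Intravenous dose 0.5 mg/kg, used for clearance (L/kg/h), steady-state volume of distribution (L/kg) and iv half-life.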

[5] = target: Plasminogen (Homo sapiens, UniProt P00747); assay: Inhibition of human Plasmin
Chain of Plasminogen (P00747 97-580 limits assumed): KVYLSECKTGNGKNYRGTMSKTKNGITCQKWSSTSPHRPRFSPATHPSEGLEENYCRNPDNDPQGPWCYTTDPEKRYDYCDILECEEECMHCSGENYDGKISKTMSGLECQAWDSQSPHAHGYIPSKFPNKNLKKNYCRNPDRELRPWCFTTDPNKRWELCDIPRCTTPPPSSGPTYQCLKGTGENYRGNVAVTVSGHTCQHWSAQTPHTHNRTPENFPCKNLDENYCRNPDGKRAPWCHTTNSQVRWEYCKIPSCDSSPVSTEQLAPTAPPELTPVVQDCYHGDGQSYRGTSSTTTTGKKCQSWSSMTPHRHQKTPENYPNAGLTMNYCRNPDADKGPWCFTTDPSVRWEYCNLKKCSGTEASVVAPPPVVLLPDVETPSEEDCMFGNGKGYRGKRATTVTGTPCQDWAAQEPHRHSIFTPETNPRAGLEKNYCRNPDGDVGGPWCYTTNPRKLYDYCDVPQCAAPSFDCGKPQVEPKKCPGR
Chain of Plasminogen (P00747 581-810 limits assumed): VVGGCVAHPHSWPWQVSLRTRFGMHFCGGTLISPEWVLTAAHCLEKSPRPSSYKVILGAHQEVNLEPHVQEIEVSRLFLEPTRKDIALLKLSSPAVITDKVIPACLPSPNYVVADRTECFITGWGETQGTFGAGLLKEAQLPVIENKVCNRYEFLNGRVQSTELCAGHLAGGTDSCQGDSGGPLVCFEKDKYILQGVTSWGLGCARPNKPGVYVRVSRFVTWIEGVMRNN

[6] = Bioavailability in dog at 0.2 mg/kg, po; type: ADME, organism-based, Canis lupus familiaris; details: in vivo; method in brief: as §2
[7] = target: Prothrombin (Homo sapiens, UniProt P00734); assay: Inhibition of human thrombin
[8] = target: Plasma kallikrein (Homo sapiens, UniProt P03952); assay: Inhibition of human plasma kallikrein; type: cell-free
Chain of Plasma kallikrein (P03952 20-390 limits assumed): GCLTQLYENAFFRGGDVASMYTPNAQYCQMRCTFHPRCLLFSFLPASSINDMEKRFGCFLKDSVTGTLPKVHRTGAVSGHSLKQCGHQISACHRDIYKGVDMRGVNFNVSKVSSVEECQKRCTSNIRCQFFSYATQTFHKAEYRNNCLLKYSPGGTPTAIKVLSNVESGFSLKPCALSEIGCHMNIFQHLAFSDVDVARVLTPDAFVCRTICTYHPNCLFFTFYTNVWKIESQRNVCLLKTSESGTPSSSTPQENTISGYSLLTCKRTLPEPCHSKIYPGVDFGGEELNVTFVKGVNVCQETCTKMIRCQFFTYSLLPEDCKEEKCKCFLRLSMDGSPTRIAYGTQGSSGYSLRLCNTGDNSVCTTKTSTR
Chain of Plasma kallikrein (P03952 391-638 limits assumed): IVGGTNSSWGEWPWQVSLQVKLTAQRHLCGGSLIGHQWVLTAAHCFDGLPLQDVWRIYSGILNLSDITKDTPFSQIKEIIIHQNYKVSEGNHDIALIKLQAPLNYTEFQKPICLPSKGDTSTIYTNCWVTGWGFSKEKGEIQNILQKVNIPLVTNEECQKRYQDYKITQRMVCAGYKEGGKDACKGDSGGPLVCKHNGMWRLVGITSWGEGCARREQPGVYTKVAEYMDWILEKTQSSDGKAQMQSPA

[9] = target: Trypsin (Homo sapiens, UniProt P07477+P07478+P35030); assay: Inhibition of human trypsin; type: protein assay
[10] = Inhibition of human chymotrypsin
[11] = target: Coagulation factor XI (Homo sapiens, UniProt P03951); assay: Inhibition of human factor 11a
Chain of Coagulation factor XI (P03951 19-387 limits assumed): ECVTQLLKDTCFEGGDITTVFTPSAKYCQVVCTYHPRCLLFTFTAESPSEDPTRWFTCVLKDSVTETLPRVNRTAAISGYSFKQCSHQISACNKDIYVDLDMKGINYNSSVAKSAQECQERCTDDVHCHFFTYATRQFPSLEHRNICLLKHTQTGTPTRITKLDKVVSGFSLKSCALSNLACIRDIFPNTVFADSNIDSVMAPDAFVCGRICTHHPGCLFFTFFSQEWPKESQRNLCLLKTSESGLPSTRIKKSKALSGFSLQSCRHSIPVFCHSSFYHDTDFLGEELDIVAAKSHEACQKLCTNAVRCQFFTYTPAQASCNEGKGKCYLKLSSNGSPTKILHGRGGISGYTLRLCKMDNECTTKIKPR
Chain of Coagulation factor XI (P03951 388-625 limits assumed): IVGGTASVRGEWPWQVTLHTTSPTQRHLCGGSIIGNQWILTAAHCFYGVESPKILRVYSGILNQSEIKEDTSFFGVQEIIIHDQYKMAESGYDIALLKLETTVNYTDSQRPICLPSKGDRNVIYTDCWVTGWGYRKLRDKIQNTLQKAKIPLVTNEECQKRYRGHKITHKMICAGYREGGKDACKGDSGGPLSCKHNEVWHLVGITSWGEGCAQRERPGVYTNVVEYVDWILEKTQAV

[12] = target: Urokinase-type plasminogen activator (Homo sapiens, UniProt P00749); assay: Inhibition of human urokinase
[13] = Volume of distribution at steady state in dog at 0.5 mg/kg, iv; type: ADME, organism-based, Canis lupus familiaris; set-up: dose 0.5 mg/kg, route intravenous; details: in vivo, read-out: Vdss; method in brief: as §2
[14] = Half life in dog at 0.5 mg/kg, iv; type: ADME, organism-based, Canis lupus familiaris; set-up: dose 0.5 mg/kg, route intravenous; details: in vivo; method in brief: as §2
[15] = target: Vitamin K-dependent protein C (Homo sapiens, UniProt P04070); assay: Inhibition of human activated protein C
Chain of Vitamin K-dependent protein C (P04070 43-197 limits assumed): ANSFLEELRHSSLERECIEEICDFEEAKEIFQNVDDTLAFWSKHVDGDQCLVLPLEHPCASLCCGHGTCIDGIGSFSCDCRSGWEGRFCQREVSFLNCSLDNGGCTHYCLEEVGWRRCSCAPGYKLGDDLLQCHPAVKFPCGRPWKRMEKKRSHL
Chain of Vitamin K-dependent protein C (P04070 212-461 limits assumed): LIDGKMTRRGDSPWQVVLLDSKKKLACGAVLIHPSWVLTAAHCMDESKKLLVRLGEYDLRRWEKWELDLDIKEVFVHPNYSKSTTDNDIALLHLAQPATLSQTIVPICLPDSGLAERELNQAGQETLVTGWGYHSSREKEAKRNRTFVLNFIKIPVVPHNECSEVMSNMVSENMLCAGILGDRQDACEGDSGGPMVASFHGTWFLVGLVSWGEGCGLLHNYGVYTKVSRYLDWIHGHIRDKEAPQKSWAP

[16] = target: T1, Coagulation factor VII (Homo sapiens, UniProt P08709); assay: Inhibition of human factor 7a
T1 sequence (P08709 whole entry): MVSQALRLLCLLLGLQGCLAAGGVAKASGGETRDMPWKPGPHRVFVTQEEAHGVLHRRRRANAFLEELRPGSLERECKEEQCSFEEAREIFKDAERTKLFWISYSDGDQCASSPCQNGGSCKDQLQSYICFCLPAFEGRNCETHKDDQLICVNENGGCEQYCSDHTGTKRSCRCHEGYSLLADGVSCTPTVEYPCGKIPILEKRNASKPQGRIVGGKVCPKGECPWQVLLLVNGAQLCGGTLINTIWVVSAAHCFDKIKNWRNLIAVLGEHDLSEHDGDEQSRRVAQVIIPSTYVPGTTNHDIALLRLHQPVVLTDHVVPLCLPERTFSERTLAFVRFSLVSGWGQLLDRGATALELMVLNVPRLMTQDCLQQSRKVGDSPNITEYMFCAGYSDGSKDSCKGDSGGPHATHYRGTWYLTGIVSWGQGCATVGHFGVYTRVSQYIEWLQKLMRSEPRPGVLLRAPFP

[17] = target: Tissue-type plasminogen activator (Homo sapiens, UniProt P00750); assay: Inhibition of human tissue plasminogen activator
Chain of Tissue-type plasminogen activator (P00750 whole entry): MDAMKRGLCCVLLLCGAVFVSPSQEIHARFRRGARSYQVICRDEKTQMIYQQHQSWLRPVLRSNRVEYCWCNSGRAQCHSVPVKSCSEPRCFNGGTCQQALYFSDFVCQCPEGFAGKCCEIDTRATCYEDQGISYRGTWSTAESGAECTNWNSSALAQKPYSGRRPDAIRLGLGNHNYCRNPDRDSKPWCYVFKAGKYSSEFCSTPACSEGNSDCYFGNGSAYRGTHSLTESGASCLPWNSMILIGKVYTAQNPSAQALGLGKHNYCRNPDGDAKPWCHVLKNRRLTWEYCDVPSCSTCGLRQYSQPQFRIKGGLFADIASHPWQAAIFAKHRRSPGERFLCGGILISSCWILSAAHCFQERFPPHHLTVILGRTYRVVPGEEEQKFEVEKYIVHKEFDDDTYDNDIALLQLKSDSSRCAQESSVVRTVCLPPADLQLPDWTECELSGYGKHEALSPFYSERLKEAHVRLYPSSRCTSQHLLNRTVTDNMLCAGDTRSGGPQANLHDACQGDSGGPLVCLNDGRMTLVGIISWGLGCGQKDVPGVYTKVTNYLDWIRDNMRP

[18] = Half life in dog at 0.2 mg/kg, po; type: ADME, organism-based, Canis lupus familiaris; set-up: dose 0.2 mg/kg, route oral; details: in vivo
[19] = Permeability across Caco-2 cells; type: ADME, cell-based; details: human, read-out: permeability
[20] = Metabolic stability in human liver microsomes after 10 mins; type: ADME, Microsome; details: read-out: Stability; method in brief: as §1

Chain of Coagulation factor X (P00742 41-179 limits assumed): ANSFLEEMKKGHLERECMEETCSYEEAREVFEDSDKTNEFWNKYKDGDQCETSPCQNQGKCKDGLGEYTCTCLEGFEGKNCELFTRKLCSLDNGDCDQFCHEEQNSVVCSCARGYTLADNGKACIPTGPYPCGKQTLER
Chain of Coagulation factor X (P00742 235-488 limits assumed): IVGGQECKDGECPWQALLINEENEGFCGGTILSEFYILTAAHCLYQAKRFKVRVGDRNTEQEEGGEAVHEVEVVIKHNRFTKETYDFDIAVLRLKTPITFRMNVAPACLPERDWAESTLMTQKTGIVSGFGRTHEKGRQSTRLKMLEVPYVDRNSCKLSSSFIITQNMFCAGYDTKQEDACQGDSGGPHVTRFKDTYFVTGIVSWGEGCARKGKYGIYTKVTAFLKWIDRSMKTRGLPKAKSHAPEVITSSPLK

Ki [1]: 0.0045 µM
SMILES: O=C(N[C@H]1CN(C(=O)OCC2c3ccccc3-c3ccccc32)C[C@H]1NC(=O)c1ccc(Cl)s1)c1ccc(-n2ccccc2=O)cc1

Ki [1]: 0.00084 µM
SMILES: O=C(N[C@H]1Cc2ccccc2[C@H]1NC(=O)c1ccc2c(Cl)c[nH]c2c1)c1ccc(-n2ccccc2=O)cc1

Ki [1]: 0.00039 µM
SMILES: COC(=O)C1C[C@H](NC(=O)c2ccc(-n3ccccc3=O)cc2)[C@H](NC(=O)c2ccc(Cl)s2)C1 (stereo partly drawn)

Ki [1]: 0.0079 µM
SMILES: O=C(N[C@H]1Cc2ccccc2[C@H]1NC(=O)c1ccc(-n2ccccc2=O)cc1)c1ccc2c(Cl)c[nH]c2c1

Ki [5]: > 22 µM
Ki [1]: 0.0019 µM
Ki [7]: > 12 µM
Ki [8]: > 6 µM
Ki [9]: > 5 µM
Ki [10]: > 20 µM
Ki [11]: > 11 µM
Ki [12]: > 14 µM
Ki [15]: > 21 µM
Ki [16]: > 11 µM
Ki [17]: > 21 µM
SMILES: O=C(N[C@H]1C[C@H](C(=O)O)C[C@H]1NC(=O)c1ccc(Cl)s1)c1ccc(-n2ccccc2=O)cc1

Ki [1]: 0.003 µM
SMILES: COC(=O)C1C[C@H](NC(=O)c2ccc(-n3ccccc3=O)cc2)[C@H](NC(=O)c2ccc3c(Cl)c[nH]c3c2)C1 (stereo partly drawn)

The remaining lines, values behind:

SMILES: CC(=O)N1C[C@H](NC(=O)c2ccc(-n3ccccc3=O)cc2)[C@H](NC(=O)c2ccc3c(Cl)c[nH]c3c2)C1
Ki [1]: 0.0039 µM

SMILES: CCOC(=O)N1C[C@H](NC(=O)c2ccc(-n3ccccc3=O)cc2)[C@H](NC(=O)c2ccc3c(Cl)c[nH]c3c2)C1
Ki [1]: 0.0028 µM

SMILES: CCC(=O)N1C[C@H](NC(=O)c2ccc(-n3ccccc3=O)cc2)[C@H](NC(=O)c2ccc(Cl)s2)C1
Ki [1]: 0.002 µM
IC50 [2]: > 100 µM

SMILES: CC(C)(C)C(=O)N1C[C@H](NC(=O)c2ccc(-n3ccccc3=O)cc2)[C@H](NC(=O)c2ccc(Cl)s2)C1
Ki [1]: 0.0017 µM
IC50 [2]: > 100 µM

SMILES: CC(C)C(=O)N1C[C@H](NC(=O)c2ccc(-n3ccccc3=O)cc2)[C@H](NC(=O)c2ccc(Cl)s2)C1
Ki [1]: 0.0013 µM
IC50 [2]: > 100 µM
CL [3]: 0 nmol/mg/min

SMILES: O=C(N[C@H]1CN(C(=O)OCC2c3ccccc3-c3ccccc32)C[C@H]1NC(=O)c1ccc2c(Cl)c[nH]c2c1)c1ccc(-n2ccccc2=O)cc1
Ki [1]: 0.163 µM
IC50 [2]: > 100 µM

SMILES: CCS(=O)(=O)N1C[C@H](NC(=O)c2ccc(-n3ccccc3=O)cc2)[C@H](NC(=O)c2ccc(Cl)s2)C1
clearance [4]: 25 mL/min/kg
Ki [5]: > 22 µM
bioavailability [6]: 16%
Ki [1]: 0.00064 µM
Ki [7]: 3.95 µM
Ki [8]: > 10.8 µM
Ki [9]: > 5 µM
Ki [10]: > 20 µM
Ki [11]: 6.68 µM
IC50 [2]: > 100 µM
CL [3]: 0 nmol/mg/min
Ki [12]: > 14 µM
Vd [13]: 1.1 L/kg
half-life [14]: 42 min
Ki [15]: > 21 µM
Ki [16]: > 11 µM
Ki [17]: > 21 µM
half-life [18]: 78 min
Papp [19]: < 1.5 ×10⁻⁶ cm/s

SMILES: CNC(=O)N1C[C@H](NC(=O)c2ccc(-n3ccccc3=O)cc2)[C@H](NC(=O)c2ccc(Cl)s2)C1
Ki [1]: 0.0011 µM
IC50 [2]: > 100 µM
CL [3]: 0 nmol/mg/min

SMILES: COC(=O)N1C[C@H](NC(=O)c2ccc(-n3ccccc3=O)cc2)[C@H](NC(=O)c2ccc(Cl)s2)C1
Ki [1]: 0.00074 µM
IC50 [2]: > 100 µM
CL [3]: 0 nmol/mg/min

SMILES: CC(=O)N1C[C@H](NC(=O)c2ccc(-n3ccccc3=O)cc2)[C@H](NC(=O)c2ccc(Cl)s2)C1
clearance [4]: 30 mL/min/kg
Ki [5]: > 22 µM
bioavailability [6]: 5%
Ki [1]: 0.00058 µM
Ki [7]: 5.44 µM
Ki [8]: > 6 µM
Ki [9]: > 5 µM
Ki [10]: > 20 µM
Ki [11]: 10.2 µM
IC50 [2]: > 100 µM
CL [3]: 0 nmol/mg/min
Ki [12]: > 14 µM
Vd [13]: 2.4 L/kg
half-life [14]: 48 min
Ki [15]: > 21 µM
Ki [16]: > 11 µM
Ki [17]: > 21 µM
half-life [18]: 48 min
Papp [19]: < 1.5 ×10⁻⁶ cm/s

SMILES: O=C(N[C@H]1c2ccccc2C[C@H]1NC(=O)c1ccc(Cl)s1)c1ccc(-n2ccccc2=O)cc1
Ki [1]: 0.00027 µM
remaining at 10 min [20]: 32%

SMILES: O=C(N[C@H]1C[C@H](C(=O)NC2CC2)C[C@H]1NC(=O)c1ccc(Cl)s1)c1ccc(-n2ccccc2=O)cc1
Ki [1]: 0.0016 µM

SMILES: O=C(N[C@H]1CN(C(=O)N2CCCC2)C[C@H]1NC(=O)c1ccc(Cl)s1)c1ccc(-n2ccccc2=O)cc1
Ki [1]: 0.0017 µM
IC50 [2]: > 100 µM

SMILES: COCCNC(=O)[C@H]1C[C@H](NC(=O)c2ccc(-n3ccccc3=O)cc2)[C@H](NC(=O)c2ccc(Cl)s2)C1
Ki [1]: 0.0029 µM

SMILES: O=C(N[C@H]1C[C@H](C(=O)N2CCOCC2)C[C@H]1NC(=O)c1ccc(Cl)s1)c1ccc(-n2ccccc2=O)cc1
Ki [1]: 0.0016 µM
